The nature of data set [1]: Bioavailability in dog. Format: ADME, organism-based, Canis lupus familiaris. Particulars: in vivo.
Data set [2] can be described thus: Bioavailability in rat. Format: ADME, organism-based. Particulars: in vivo.
Data set [3] is described as follows: Plasma half life in dog. Format: ADME, organism-based, Canis lupus familiaris.
A short description of data set [4]: Plasma half life in rat. Format: ADME, organism-based.
Data set [5] is filed under the species Rattus norvegicus. In words: Duration of action in rat. Format: ADME, organism-based. Particulars: in vivo.
The species entered for data set [6] is Homo sapiens. The experiment in a line: Binding affinity in human prostate using A-61603. Format: functional. The settings on record: Prostate gland.
Data set [7] concerns the target Mu-type opioid receptor (Homo sapiens, UniProt P35372). In words: Binding affinity against Opioid receptor mu 1.
Data set [8] is filed under the species Rattus norvegicus. The experiment in a line: Antagonism against phenylephrine induced contractions in rat prostate. Format: functional, Prostate gland.
For data set [9], the target named is Adrenergic receptor alpha-1 (Homo sapiens) (UniProt P35348+P25100+P35368). The experiment in a line: Selectivity ratio( alpha-1b,1d/alpha1a). Format: protein assay.
For data set [10], the target named is T1, Alpha-1D adrenergic receptor (Homo sapiens, UniProt P25100).
T1 sequence (P25100 whole entry): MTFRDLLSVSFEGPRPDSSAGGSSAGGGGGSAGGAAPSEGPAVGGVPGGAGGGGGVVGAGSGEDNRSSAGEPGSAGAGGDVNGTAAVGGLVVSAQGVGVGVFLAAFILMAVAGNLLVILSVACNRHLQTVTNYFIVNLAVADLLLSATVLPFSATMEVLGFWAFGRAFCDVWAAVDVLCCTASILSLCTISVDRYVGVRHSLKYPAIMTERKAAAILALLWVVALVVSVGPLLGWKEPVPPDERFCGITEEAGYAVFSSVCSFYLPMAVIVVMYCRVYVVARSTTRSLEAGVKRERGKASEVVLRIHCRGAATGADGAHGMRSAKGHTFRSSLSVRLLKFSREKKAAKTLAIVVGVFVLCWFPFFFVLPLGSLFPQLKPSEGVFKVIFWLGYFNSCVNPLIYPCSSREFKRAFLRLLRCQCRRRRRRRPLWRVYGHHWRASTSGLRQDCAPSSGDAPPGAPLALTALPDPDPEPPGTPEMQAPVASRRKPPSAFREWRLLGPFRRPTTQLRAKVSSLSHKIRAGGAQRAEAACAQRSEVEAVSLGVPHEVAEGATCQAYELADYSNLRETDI
The experiment in a line: In vitro binding affinity against alpha-1D adrenergic receptor (cloned human).

Data set [11] deals with T2, Alpha-1A adrenergic receptor (Homo sapiens, UniProt P35348).
T2 sequence (P35348 whole entry): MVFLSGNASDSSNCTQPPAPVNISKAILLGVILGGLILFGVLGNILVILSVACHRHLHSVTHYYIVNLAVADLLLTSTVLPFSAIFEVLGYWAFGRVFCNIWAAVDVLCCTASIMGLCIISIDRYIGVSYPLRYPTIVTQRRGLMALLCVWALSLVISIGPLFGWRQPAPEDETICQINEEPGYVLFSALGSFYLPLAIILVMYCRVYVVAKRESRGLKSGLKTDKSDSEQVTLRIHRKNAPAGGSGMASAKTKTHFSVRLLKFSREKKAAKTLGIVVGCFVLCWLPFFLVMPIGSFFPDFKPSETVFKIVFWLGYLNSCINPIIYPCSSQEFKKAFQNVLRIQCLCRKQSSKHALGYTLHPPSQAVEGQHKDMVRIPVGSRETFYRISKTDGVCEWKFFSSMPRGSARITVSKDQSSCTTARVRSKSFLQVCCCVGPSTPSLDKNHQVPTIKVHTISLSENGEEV
In words: In vitro binding affinity against alpha-1A adrenergic receptor of human clones.

The target in data set [12] is T3, Alpha-1B adrenergic receptor (Homo sapiens, UniProt P35368).
T3 sequence (P35368 whole entry): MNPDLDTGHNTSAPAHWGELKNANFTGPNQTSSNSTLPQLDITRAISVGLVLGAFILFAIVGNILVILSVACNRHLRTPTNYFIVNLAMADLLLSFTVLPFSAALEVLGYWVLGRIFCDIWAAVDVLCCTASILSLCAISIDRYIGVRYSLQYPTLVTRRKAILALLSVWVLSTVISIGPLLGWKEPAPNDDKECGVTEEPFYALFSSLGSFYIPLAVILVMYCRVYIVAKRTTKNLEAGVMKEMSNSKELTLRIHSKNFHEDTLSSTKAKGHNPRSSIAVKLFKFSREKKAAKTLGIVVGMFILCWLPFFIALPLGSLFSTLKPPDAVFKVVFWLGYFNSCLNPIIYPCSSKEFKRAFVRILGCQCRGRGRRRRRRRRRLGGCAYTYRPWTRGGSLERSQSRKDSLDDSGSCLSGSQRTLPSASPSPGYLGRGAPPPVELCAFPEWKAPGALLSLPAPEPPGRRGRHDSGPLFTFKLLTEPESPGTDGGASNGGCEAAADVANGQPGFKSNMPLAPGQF
In words: In vitro binding affinity against Alpha-1B adrenergic receptor cloned from human.

Data set [13] deals with Mu-type opioid receptor (Mus musculus, UniProt P42866). In words: Binding affinity against opioid receptor.
Sequence of Mu-type opioid receptor (Mus musculus, UniProt P42866) (P42866 whole entry): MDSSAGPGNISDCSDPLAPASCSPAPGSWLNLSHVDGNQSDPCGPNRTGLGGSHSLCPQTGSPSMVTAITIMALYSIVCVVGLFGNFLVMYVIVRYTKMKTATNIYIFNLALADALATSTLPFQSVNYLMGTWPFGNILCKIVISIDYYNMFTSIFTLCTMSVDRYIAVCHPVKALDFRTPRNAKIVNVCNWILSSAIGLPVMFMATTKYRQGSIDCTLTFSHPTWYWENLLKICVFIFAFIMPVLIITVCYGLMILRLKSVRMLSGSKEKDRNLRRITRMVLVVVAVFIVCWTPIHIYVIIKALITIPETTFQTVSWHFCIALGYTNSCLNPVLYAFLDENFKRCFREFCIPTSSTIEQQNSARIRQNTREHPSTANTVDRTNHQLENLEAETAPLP
Data set [14] is filed under the species Rattus norvegicus. In words: Dose required to inhibit 50% of contractile responses induced by phenylephrine in rat prostate. Format: functional, Prostate gland.
Data set [15] is filed under the species Homo sapiens. In words: In vitro binding affinity against human prostate using A-61603 as agonist. Format: functional. Particulars: Prostate gland.
The species named for data set [16] is Canis familiaris. The experiment in a line: Potency to inhibit phenylephrine induced diastolic blood pressure in dog. Format: functional, Canis lupus familiaris, Artery. In outline: (§1)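 In dogs, diastolic blood pressure and intraurethral pressure were stimulated with phenylephrine. Antagonist potency was expressed as Kb in µg/kg.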
The species named for data set [17] is Canis familiaris. In words: Potency to inhibit phenylephrine induced intraurethral pressure in dog. Format: functional, Canis lupus familiaris, Urethra. In outline: as §1
The species entered for data set [18] is Rattus norvegicus. In words: Antagonism against norepinephrine induced contractions in rat aorta. Format: functional.

These results are taken from ChEMBL document CHEMBL1132477, “Design and synthesis of novel alpha(1)(a) adrenoceptor-selective antagonists. 2. Approaches to eliminate opioid agonist metabolites via modification of linker and 4-methoxycarbonyl-4-phenylpiperidine moiety” (J Med Chem, 1999).

Sequence of Mu-type opioid receptor (Homo sapiens, UniProt P35372) (P35372 whole entry): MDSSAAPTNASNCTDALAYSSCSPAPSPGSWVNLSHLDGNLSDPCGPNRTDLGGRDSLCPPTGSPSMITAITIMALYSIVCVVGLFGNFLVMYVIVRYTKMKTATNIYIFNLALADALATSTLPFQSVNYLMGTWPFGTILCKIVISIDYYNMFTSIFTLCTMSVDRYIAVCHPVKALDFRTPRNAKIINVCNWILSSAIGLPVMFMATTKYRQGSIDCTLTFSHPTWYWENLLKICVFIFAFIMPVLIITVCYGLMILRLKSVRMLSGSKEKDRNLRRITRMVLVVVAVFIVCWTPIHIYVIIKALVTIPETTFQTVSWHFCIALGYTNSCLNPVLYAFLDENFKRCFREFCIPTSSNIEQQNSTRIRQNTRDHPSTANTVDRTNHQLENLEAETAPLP

`CCC1=C(C(N)=O)C(c2ccc(F)c(F)c2)N(C(=O)NCCCN2CCC(C(=O)OC)(c3ccccc3)CC2)C(=O)N1` (centres undefined): the bioavailability came out at 26% in [1] and 15% in data set [2]. Besides, the values for the half-life in data set [3] and in data set [4] were 2.5 h and 2 h, respectively. Further, the Time in the data set listed under Rattus norvegicus [5] was more than 4 h. In addition, the Kb is 0.1 nM in the data set filed under Homo sapiens [6] and 0.5 nM in the data set listed under Rattus norvegicus [8]. Besides, the Ki was found to be 4000 nM at Mu-type opioid receptor [7], 340 nM in data set [10], 0.2 nM in data set [11] and 250 nM in data set [12]. Also, the Ratio in data set [9] was more than 1000.
For `COCC1=C(C(=O)OC)C(c2ccc(F)c(F)c2)N(C(=O)NCCCN2CCC(C)(c3ccccc3)CC2)C(=O)N1` (centres undefined), in data set [2], the bioavailability stood at 23%. Besides, the figures for the half-life in [3] and in data set [4] were 6.5 h and 0.4 h, respectively. In the data set filed under Rattus norvegicus [5], this molecule showed a Time of 2 h. The Kb in the data set listed under Homo sapiens [6] amounted to 0.7 nM; in the data set listed under Rattus norvegicus [8], 0.4 nM. Besides, the Ki at Mu-type opioid receptor [13] was found to be 100000 nM; in [10], 640 nM; in data set [11], 0.5 nM; in data set [12], 440 nM. Besides, the AD50 in the data set filed under Rattus norvegicus [14] was 0.069 mg/kg. Besides, the Ratio in data set [9] is more than 400.
In data set [2], `COc1cc2nc(N3CCN(C(=O)C4CCCO4)CC3)nc(N)c2cc1OC` (centres undefined) [TERAZOSIN] came in with a bioavailability of 49%. The same molecule gave a half-life in data set [4] of 7.5 h. Further, the Time in the data set listed under Rattus norvegicus [5] was determined as 3 h. Moreover, the Kb in the data set listed under Homo sapiens [15] and in the data set listed under Rattus norvegicus [8] was 25 nM each time.
In the case of `CCC1=C(C(N)=O)C(c2ccc(F)cc2F)N(C(=O)NCCCN2CCC(C#N)(c3ccccc3)CC2)C(=O)N1` (centres undefined), the bioavailability was 32% in data set [1] and 8% in data set [2]. Also, the half-life was 2.3 h in [3] and 0.4 h in [4]. Moreover, in the data set listed under Rattus norvegicus [5], the Time stood at 1.5 h. Moreover, the Kb is more than 300 µg/kg in the data set listed under Canis familiaris [16], 14.2 µg/kg in the data set filed under Canis familiaris [17], more than 1000 nM in the data set filed under Rattus norvegicus [18] and 2.2 nM in the data set filed under Rattus norvegicus [8]. Also, the Ki is 51000 nM at Mu-type opioid receptor [13], 1280 nM in [10], 0.7 nM in data set [11] and 610 nM in data set [12]. For the same molecule, the AD50 in the data set listed under Rattus norvegicus [14] was found to be 0.018 mg/kg. In data set [9], the Ratio is more than 900.

Usually bioavailability stands for the share of a dose that reaches the circulation, judged against a reference dose that is usually intravenous. Read a high bioavailability as much systemic uptake. The half-life is the time needed for the level to fall by half in the phase considered. Read a high half-life as slow decline. Broadly, the Ki is a dissociation constant, usually derived from enzyme kinetics or from competition with a known ligand.
